Laboratory results reported in ChEMBL document CHEMBL4138126, “Synthesis, antiproliferative, anti-tubulin activity, and docking study of new 1,2,4-triazoles as potential combretastatin analogues” (Eur J Med Chem, 2017).

Legend:
[1] = system: HepG2; experiment: Cytotoxicity in human HepG2 cells assessed as reduction in cell viability incubated for 48 hrs by MTT assay; assay type: functional, cell-based; settings: HepG2, 48 h
Method in brief: (§1)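 HepG2 and HL60 (ATCC) grown in DMEM with 10% FBS, 2 mM L-glutamine, penicillin/streptomycin, amphotericin B at 37 °C, 5% CO2. Samples dissolved in DMSO, diluted thousandfold in assay. Cells seeded in serum-free medium, treated with serial concentrations 48 h; MTT 4 h, formazan dissolved in acidified isopropanol, A570. Triplicates averaged; viability relative to untreated/vehicle control.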

[2] = system: HL-60; experiment: Cytotoxicity in human HL60 cells assessed as reduction in cell viability incubated for 48 hrs by MTT assay; assay type: functional, cell-based; settings: HL-60, 48 h; method in brief: as §1
[3] = Inhibition of beta tubulin polymerisation in human HepG2 cells incubated for 2 hrs using TMB substrate by ELISA; assay type: cell-based; settings: HepG2, 2 h
[4] = system: HepG2; experiment: Inhibition of beta tubulin polymerisation in human HepG2 cells incubated for 2 hrs using TMB substrate by ELISA relative to untreated control; assay type: cell-based; set-up: concentration or dose not given beside the values; settings: dose or concentration not given here

Row | SMILES | IC50 [1] [µM] | IC50 [2] [µM] | IC50 [3] [µM] | inhibition [4] [%]
1 | COc1cccc(-n2nc(C(=O)Nc3ccc(F)c(F)c3)nc2-c2cc(OC)c(OC)c(OC)c2)c1 | 11 | 31.3 |  | 
2 | COc1cccc(-n2nc(C(=O)Nc3cc(F)cc(F)c3)nc2-c2cc(OC)c(OC)c(OC)c2)c1 | 1.38 | 54.2 | 1.3 | 65.2
3 | COc1ccc(/C=C\c2cc(OC)c(OC)c(OC)c2)cc1O [COMBRETASTATIN A4] | 2.41 | 0.56 | 2.4 | 72.3
4 | CCOc1ccc(NC(=O)c2nc(-c3cc(OC)c(OC)c(OC)c3)n(-c3ccc(OCC)cc3)n2)cc1 | 29.8 | 6 |  | 
5 | COc1cccc(NC(=O)c2nc(-c3cc(OC)c(OC)c(OC)c3)n(-c3cccc(OC)c3)n2)c1 | 15.3 | 15.3 |  | 
6 | COc1cccc(-n2nc(C(=O)Nc3ccccc3OC)nc2-c2cc(OC)c(OC)c(OC)c2)c1 | 29.9 | 29.9 |  | 
7 | CCOc1ccc(NC(=O)c2nc(-c3cc(OC)c(OC)c(OC)c3)n(-c3cccc(OC)c3)n2)cc1 | 8.75 | 14.5 |  | 
8 | COc1cccc(-n2nc(C(=O)Nc3cc(OC)c(OC)c(OC)c3)nc2-c2cc(OC)c(OC)c(OC)c2)c1 | 8.51 | 6.02 |  | 
9 | COc1cccc(CNC(=O)c2nc(-c3cc(OC)c(OC)c(OC)c3)n(-c3cccc(OC)c3)n2)c1 | 0.9 | > 100 |  | 
10 | CCOc1ccc(-n2nc(C(=O)Nc3ccc(OC)c(OC)c3)nc2-c2cc(OC)c(OC)c(OC)c2)cc1 | 32.8 | 4.3 |  | 
11 | COc1cccc(-n2nc(C(=O)Nc3ccc(OC)c(OC)c3)nc2-c2cc(OC)c(OC)c(OC)c2)c1 | 32.5 | 14.2 |  | 
12 | COc1cccc(-n2nc(C(=O)Nc3ccc(F)c(F)c3F)nc2-c2cc(OC)c(OC)c(OC)c2)c1 | 16.3 | 27.2 |  | 
